Test results: ChEMBL document CHEMBL1641559, “Facile synthesis and biological evaluation of 3,3-diphenylpropanoyl piperazines as T-type calcium channel blockers” (Bioorg Med Chem Lett, 2011)

Target: T1, Voltage-dependent T-type calcium channel subunit alpha-1G (Homo sapiens, UniProt O43497)
Assay: Inhibition of T-type alpha1G calcium channel expressed in HEK293 cells assessed as Kcl-induced depolarization at 10 uM
Type: cell-based
Method in brief: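 HEK293 cells stably expressing alpha1G plus Kir2.1, grown in DMEM/10% FBS with penicillin, streptomycin, geneticin and puromycin at 37 °C, 5% CO2; seeded 4 × 10^4 cells/well, used next day. Loaded 60 min at room temperature with 5 µM fluo3/AM and 0.001% Pluronic F-127 in Hepes buffer (pH 7.4). Channels activated by 70 mM KCl with 10 mM CaCl2; rise in intracellular Ca2+ read by FDSS6000 fluorescence.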

T1 sequence (O43497 whole entry): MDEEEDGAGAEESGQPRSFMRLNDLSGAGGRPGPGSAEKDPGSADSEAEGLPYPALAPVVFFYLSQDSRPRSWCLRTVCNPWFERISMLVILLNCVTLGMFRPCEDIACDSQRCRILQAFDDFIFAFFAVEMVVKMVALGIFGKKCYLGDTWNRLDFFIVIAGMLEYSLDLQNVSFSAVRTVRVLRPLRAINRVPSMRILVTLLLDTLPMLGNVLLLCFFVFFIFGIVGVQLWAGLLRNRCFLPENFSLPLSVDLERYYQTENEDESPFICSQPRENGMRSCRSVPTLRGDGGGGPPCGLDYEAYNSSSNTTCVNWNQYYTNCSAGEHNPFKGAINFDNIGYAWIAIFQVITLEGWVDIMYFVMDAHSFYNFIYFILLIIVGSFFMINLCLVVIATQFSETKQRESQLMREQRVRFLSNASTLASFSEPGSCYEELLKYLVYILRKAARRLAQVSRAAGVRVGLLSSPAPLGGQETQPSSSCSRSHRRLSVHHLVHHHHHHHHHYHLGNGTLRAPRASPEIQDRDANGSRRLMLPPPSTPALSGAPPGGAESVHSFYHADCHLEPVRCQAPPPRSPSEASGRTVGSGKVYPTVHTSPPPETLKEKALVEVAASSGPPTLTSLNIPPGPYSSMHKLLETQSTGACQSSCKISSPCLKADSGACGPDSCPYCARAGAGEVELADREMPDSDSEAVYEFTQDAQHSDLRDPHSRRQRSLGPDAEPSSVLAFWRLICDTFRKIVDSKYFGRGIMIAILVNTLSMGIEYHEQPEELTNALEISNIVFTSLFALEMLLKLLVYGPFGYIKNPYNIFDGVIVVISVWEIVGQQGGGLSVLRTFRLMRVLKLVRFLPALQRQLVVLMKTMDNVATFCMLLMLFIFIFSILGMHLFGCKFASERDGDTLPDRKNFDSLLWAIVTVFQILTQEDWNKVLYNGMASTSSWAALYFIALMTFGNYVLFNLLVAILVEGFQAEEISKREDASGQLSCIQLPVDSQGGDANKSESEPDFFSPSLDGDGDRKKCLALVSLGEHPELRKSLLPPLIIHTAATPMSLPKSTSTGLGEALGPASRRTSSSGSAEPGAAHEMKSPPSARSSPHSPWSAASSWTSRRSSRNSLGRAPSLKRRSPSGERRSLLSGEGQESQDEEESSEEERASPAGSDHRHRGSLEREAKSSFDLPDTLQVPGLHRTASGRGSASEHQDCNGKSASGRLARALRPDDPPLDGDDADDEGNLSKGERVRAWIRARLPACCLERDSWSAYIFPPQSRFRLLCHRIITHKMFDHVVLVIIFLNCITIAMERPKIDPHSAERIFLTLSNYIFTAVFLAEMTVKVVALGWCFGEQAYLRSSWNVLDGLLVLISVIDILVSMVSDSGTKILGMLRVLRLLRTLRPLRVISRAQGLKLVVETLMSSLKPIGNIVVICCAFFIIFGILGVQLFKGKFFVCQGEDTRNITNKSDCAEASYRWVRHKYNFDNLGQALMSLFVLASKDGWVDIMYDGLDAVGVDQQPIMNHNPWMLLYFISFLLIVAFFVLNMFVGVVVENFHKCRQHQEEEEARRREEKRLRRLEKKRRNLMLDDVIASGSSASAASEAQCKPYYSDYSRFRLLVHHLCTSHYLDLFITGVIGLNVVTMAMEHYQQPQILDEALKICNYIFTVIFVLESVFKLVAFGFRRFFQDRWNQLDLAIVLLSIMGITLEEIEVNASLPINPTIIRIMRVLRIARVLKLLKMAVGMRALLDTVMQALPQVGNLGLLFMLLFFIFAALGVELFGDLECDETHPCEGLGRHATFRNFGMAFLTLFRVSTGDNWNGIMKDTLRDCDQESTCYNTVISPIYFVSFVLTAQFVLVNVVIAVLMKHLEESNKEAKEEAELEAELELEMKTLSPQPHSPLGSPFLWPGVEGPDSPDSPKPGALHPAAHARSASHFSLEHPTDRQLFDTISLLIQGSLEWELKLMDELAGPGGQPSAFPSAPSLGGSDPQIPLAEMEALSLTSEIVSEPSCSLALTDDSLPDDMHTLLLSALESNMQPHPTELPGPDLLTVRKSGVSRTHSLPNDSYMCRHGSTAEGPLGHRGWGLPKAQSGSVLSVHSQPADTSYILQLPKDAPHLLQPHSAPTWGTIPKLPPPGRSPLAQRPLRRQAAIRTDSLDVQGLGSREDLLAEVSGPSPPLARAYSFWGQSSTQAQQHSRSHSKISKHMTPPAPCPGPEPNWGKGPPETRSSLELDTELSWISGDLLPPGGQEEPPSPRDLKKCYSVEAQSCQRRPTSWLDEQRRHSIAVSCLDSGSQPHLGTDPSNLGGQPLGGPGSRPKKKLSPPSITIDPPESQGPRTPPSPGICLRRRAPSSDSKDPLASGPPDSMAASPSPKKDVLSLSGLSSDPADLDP

Row | Structure (SMILES) | inhibition [%]
1 | O=C(CC(c1ccc(Br)cc1)c1cccc(F)c1)N1CCN(Cc2nc(C(=O)N3CCOCC3)co2)CC1 (centres undefined) | 44.6
2 | COC(=O)c1coc(CN2CCN(C(=O)CC(c3ccc(F)cc3)c3ccc(F)cc3)CC2)n1 | 33.5
3 | COC(=O)c1coc(CN2CCN(C(=O)CC(c3ccc(OC)cc3)c3cccc(F)c3)CC2)n1 (centres undefined) | 25.5
4 | COC(=O)c1coc(CN2CCN(C(=O)CC(c3ccc(F)cc3)c3cccc(F)c3)CC2)n1 (centres undefined) | 44.5
5 | Cc1ccc2nc(CN3CCN(C(=O)CC(c4ccccc4)c4ccc(F)cc4)CC3)oc2c1 (centres undefined) | 42.7
6 | COC(=O)c1coc(CN2CCN(C(=O)CC(c3ccc(F)cc3)c3ccc(Br)cc3)CC2)n1 (centres undefined) | 42.1
7 | O=C(O)c1coc(CN2CCN(C(=O)CC(c3ccc(F)cc3)c3ccc(Br)cc3)CC2)n1 (centres undefined) | 5.42
8 | O=C(CC(c1ccc(F)cc1)c1cccc(F)c1)N1CCN(Cc2nc(CO)co2)CC1 (centres undefined) | 13.7
9 | Cc1ccc2nc(CN3CCN(C(=O)CC(c4ccccc4)c4ccc(Cl)cc4)CC3)oc2c1 (centres undefined) | 25.9
10 | COC(=O)c1coc(CN2CCN(C(=O)CC(c3ccc(Cl)cc3)c3cccc(F)c3)CC2)n1 (centres undefined) | 24.5
11 | COc1ccc(C(CC(=O)N2CCN(Cc3nc(C(=O)N4CCOCC4)co3)CC2)c2cccc(F)c2)cc1 (centres undefined) | 19.7
12 | O=C(O)c1coc(CN2CCN(C(=O)CC(c3ccc(F)cc3)c3ccc(Cl)cc3)CC2)n1 (centres undefined) | 3.62
13 | COC(=O)c1coc(CN2CCN(C(=O)CC(c3ccccc3)c3ccc(C(F)(F)F)cc3)CC2)n1 (centres undefined) | 60.4
14 | Cc1ccc2nc(CN3CCN(C(=O)CC(c4ccc(F)cc4)c4ccc(Br)cc4)CC3)oc2c1 (centres undefined) | 11.2
15 | Cc1ccc2nc(CN3CCN(C(=O)CC(c4ccccc4)c4ccc(C(F)(F)F)cc4)CC3)oc2c1 (centres undefined) | 22.4
16 | Cc1ccc2nc(CN3CCN(C(=O)CC(c4ccc(F)cc4)c4ccc(Cl)cc4)CC3)oc2c1 (centres undefined) | 15.5
17 | COC(=O)c1coc(CN2CCN(C(=O)CC(c3ccccc3)c3ccc(OC)cc3)CC2)n1 (centres undefined) | 22.8
18 | Cc1ccc2nc(CN3CCN(C(=O)CC(c4ccc(C(F)(F)F)cc4)c4cccc(F)c4)CC3)oc2c1 (centres undefined) | 26.4
19 | COc1ccc(C(CC(=O)N2CCN(Cc3nc4ccc(C)cc4o3)CC2)c2cccc(F)c2)cc1 (centres undefined) | 52
20 | O=C(CC(c1ccc(Br)cc1)c1cccc(F)c1)N1CCN(Cc2nc(CO)co2)CC1 (centres undefined) | 21.3
21 | COC(=O)c1coc(CN2CCN(C(=O)CC(c3ccccc3)c3ccc(Br)cc3)CC2)n1 (centres undefined) | 42.8
22 | COc1ccc(C(CC(=O)N2CCN(Cc3nc(CO)co3)CC2)c2cccc(F)c2)cc1 (centres undefined) | 4.9
23 | O=C(CC(c1ccc(Cl)cc1)c1cccc(F)c1)N1CCN(Cc2nc(C(=O)N3CCOCC3)co2)CC1 (centres undefined) | 48.6

Row | Structure (SMILES) | inhibition [%]
24 | COc1ccc(C(CC(=O)N2CCN(Cc3nc4ccc(C)cc4o3)CC2)c2ccc(F)cc2)cc1 (centres undefined) | 23.3
25 | COC(=O)c1coc(CN2CCN(C(=O)CC(c3ccccc3)c3ccc(Cl)cc3)CC2)n1 (centres undefined) | 35
26 | O=C(CC(c1ccc(F)cc1)c1cccc(F)c1)N1CCN(Cc2nc(C(=O)N3CCOCC3)co2)CC1 (centres undefined) | 36.9
27 | Cc1ccc2nc(CN3CCN(C(=O)CC(c4ccc(Cl)cc4)c4cccc(F)c4)CC3)oc2c1 (centres undefined) | 32.2
28 | O=C(CC(c1ccc(Cl)cc1)c1cccc(F)c1)N1CCN(Cc2nc(CO)co2)CC1 (centres undefined) | 19.2
29 | COC(=O)c1coc(CN2CCN(C(=O)CC(c3ccc(F)cc3)c3ccc(Cl)cc3)CC2)n1 (centres undefined) | 45.1
30 | O=C(CC(c1ccc(C(F)(F)F)cc1)c1cccc(F)c1)N1CCN(Cc2nc(CO)co2)CC1 (centres undefined) | 19.2
31 | Cc1ccc2nc(CN3CCN(C(=O)CC(c4ccc(F)cc4)c4ccc(F)cc4)CC3)oc2c1 | 30.9
32 | Cc1ccc2nc(CN3CCN(C(=O)CC(c4ccc(F)cc4)c4ccc(C(F)(F)F)cc4)CC3)oc2c1 (centres undefined) | 9.84
33 | Cc1ccc2nc(CN3CCN(C(=O)CC(c4ccccc4)c4ccc(Br)cc4)CC3)oc2c1 (centres undefined) | 13.6
34 | COC(=O)c1coc(CN2CCN(C(=O)CC(c3ccc(F)cc3)c3ccc(C(F)(F)F)cc3)CC2)n1 (centres undefined) | 51.8
35 | Cc1ccc2nc(CN3CCN(C(=O)CC(c4ccc(F)cc4)c4cccc(F)c4)CC3)oc2c1 (centres undefined) | 44.9
36 | COC(=O)c1coc(CN2CCN(C(=O)CC(c3ccc(Br)cc3)c3cccc(F)c3)CC2)n1 (centres undefined) | 36.6
37 | O=C(O)c1coc(CN2CCN(C(=O)CC(c3ccc(F)cc3)c3ccc(F)cc3)CC2)n1 | 3.84
38 | Cc1ccc2nc(CN3CCN(C(=O)CC(c4ccc(Br)cc4)c4cccc(F)c4)CC3)oc2c1 (centres undefined) | 18
39 | COc1ccc(C(CC(=O)N2CCN(Cc3nc(C(=O)O)co3)CC2)c2ccc(F)cc2)cc1 (centres undefined) | 7.68
40 | COC(=O)c1coc(CN2CCN(C(=O)CC(c3ccc(C(F)(F)F)cc3)c3cccc(F)c3)CC2)n1 (centres undefined) | 57.6
41 | O=C(O)c1coc(CN2CCN(C(=O)CC(c3ccc(F)cc3)c3ccc(C(F)(F)F)cc3)CC2)n1 (centres undefined) | 3.62
42 | COc1ccc(C(CC(=O)N2CCN(Cc3nc4ccc(C)cc4o3)CC2)c2ccccc2)cc1 (centres undefined) | 63.5
43 | O=C(CC(c1ccc(C(F)(F)F)cc1)c1cccc(F)c1)N1CCN(Cc2nc(C(=O)N3CCOCC3)co2)CC1 (centres undefined) | 53.4
44 | COC(=O)c1coc(CN2CCN(C(=O)CC(c3ccc(F)cc3)c3ccc(OC)cc3)CC2)n1 (centres undefined) | 24.5
45 | COC(=O)c1coc(CN2CCN(C(=O)CC(c3ccccc3)c3ccc(F)cc3)CC2)n1 (centres undefined) | 27.7

Target: Voltage-gated inwardly rectifying potassium channel KCNH2 (Homo sapiens, UniProt Q12809)
Sequence (Q12809 whole entry): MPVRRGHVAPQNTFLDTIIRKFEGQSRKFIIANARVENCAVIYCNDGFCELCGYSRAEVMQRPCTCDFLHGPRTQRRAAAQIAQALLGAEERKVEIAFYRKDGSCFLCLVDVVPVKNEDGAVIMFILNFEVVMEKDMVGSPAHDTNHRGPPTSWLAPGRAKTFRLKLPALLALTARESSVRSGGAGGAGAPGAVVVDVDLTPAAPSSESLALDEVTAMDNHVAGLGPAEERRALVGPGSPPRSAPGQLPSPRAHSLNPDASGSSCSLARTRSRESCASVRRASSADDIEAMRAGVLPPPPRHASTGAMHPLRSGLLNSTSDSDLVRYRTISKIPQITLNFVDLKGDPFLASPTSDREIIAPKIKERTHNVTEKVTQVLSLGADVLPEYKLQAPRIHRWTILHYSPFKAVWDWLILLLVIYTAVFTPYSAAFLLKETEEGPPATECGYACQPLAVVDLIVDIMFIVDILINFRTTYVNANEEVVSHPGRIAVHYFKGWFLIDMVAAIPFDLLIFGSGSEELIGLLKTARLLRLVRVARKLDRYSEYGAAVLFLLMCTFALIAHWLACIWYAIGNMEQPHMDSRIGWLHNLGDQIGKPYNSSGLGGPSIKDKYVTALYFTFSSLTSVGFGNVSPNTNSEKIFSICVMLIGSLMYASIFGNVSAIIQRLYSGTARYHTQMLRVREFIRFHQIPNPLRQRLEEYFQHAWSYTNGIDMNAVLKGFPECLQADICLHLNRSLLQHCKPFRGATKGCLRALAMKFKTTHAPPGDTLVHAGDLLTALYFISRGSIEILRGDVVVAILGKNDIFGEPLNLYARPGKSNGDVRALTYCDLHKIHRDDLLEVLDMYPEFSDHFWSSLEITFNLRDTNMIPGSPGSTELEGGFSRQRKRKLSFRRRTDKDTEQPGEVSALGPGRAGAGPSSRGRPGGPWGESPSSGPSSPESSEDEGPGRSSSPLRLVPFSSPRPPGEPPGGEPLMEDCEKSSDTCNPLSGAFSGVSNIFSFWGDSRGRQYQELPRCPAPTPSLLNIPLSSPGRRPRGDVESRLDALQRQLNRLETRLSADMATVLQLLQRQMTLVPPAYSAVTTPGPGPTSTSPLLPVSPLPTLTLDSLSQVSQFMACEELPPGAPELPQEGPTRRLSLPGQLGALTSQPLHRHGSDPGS
Assay: Inhibition of human hERG

Row | Structure (SMILES) | IC50 [nM]
46 | COC(=O)c1coc(CN2CCN(C(=O)CC(c3ccc(F)cc3)c3ccc(Br)cc3)CC2)n1 (centres undefined) | 2230

Target: T1, Voltage-dependent T-type calcium channel subunit alpha-1G
Assay: Inhibition of T-type alpha1G calcium channel
Method in brief: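 HEK293 cells stably expressing α1G and Kir2.1 were seeded at 4 × 10⁴ cells/well and used the next day. They were loaded with 5 µM fluo3/AM and 0.001% Pluronic F-127 for 60 min at room temperature in Hepes buffer (pH 7.4). Channels were activated by 70 mM KCl depolarization in buffer containing 10 mM CaCl₂, and the rise in intracellular Ca²⁺ was read by fluorescence (FDSS6000).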

Row | Structure (SMILES) | Kd [nM]
47 | O=c1[nH]c2ccccc2n1C1CCN(CCCC(c2ccc(F)cc2)c2ccc(F)cc2)CC1 [PIMOZIDE] | 40

Target: T1, Voltage-dependent T-type calcium channel subunit alpha-1G
Assay: Inhibition of T-type alpha1G calcium channel expressed in HEK293 cells by whole-cell patch-clamp method

Row | Structure (SMILES) | IC50 [nM]
48 | Cc1ccc2nc(CN3CCN(C(=O)CC(c4ccccc4)c4ccc(F)cc4)CC3)oc2c1 (centres undefined) | 1290
49 | COC(=O)c1coc(CN2CCN(C(=O)CC(c3ccc(F)cc3)c3ccc(Br)cc3)CC2)n1 (centres undefined) | 830
50 | COC(=O)c1coc(CN2CCN(C(=O)CC(c3ccccc3)c3ccc(C(F)(F)F)cc3)CC2)n1 (centres undefined) | 17000
51 | COC(=O)c1coc(CN2CCN(C(=O)CC(c3ccccc3)c3ccc(Br)cc3)CC2)n1 (centres undefined) | 21100
52 | COC(=O)c1coc(CN2CCN(C(=O)CC(c3ccc(F)cc3)c3ccc(Cl)cc3)CC2)n1 (centres undefined) | 8800
53 | COC(=O)c1coc(CN2CCN(C(=O)CC(c3ccc(F)cc3)c3ccc(C(F)(F)F)cc3)CC2)n1 (centres undefined) | 1730
54 | COc1ccc(C(CC(=O)N2CCN(Cc3nc4ccc(C)cc4o3)CC2)c2ccccc2)cc1 (centres undefined) | 2480
